# Bioassay records: PubChem, Broad Institute
# Sampled rows, rich in hits. Any-hit rate of the full collection: about 1.7%.
# ARNT-TACC3 inh: ARNT/TACC3 interaction disruption; Q9Y6A5; AlphaScreen His-ARNT PAS-B/GST-TACC3 binding, luminescence; TACC3 fragment carries E629A point mutation; inhibition, % at 9.99 µM; 0.66% of 390,000 active; AID 623870;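 active = mean inhibition of replicates at least 50% and at least half of replicates each reaching 50%; inconclusive = half or more replicates reach 50% but mean below 50%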;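 note: 0% = complete ARNT plus TACC3 wells and 100% = ARNT alone without TACC3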
# CAL PDZ FP-1: CAL PDZ (human) peptide binding inhibition; inhibition, % at 24.9 µM; Q9HD26; purified CAL PDZ, TMR-peptide fluorescence polarization, 1 h; 0.92% of 300,000 active;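 active = mean inhibition of at least 30% with at least half of replicates also reaching 30%; inconclusive = no clear call, values can overlap the other calls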;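 note: 0% = DMSO neutral control and 100% = excess unlabeled competitor peptide PRC23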
# CAL PDZ FP-2: blocks peptide binding to human CAL PDZ domain; purified CAL PDZ, TMR-peptide fluorescence polarization, 1 h; inhibition, % at 20 µM; 0.02% of 330,000 active; AID 504414;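 active = highest replicate inhibition of at least 40%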;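 note: plate controls were DMSO neutral control wells for no effect and unlabeled competitor peptide control wells for full effect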
#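 Read-out basis: mP drop reported as inhibition | Assay system: Tagged CAL PDZ protein CerCALP, purified | Benchmarks: Unlabelled peptide for full inhibition, DMSO wells as neutral | Schedule: 1 h incubation at room temperature before polarization reading | Buffer or medium: Sodium phosphate/NaCl buffer pH 7.4 with TCEP, IgG, Thesit | Doses: Single point, 20 µM | Measured by: Fluorescence polarization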
# PGC1a acetyl inh: lowers PGC1a acetylation signal in U2OS cells. AlphaScreen anti-acetyl-lysine; with virally co-expressed GCN5 acetyltransferase. inhibition, % at 15.6 µM. 0.17% of 350,000 active. AID 651687;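 active = every replicate shows inhibition of at least 40%; inconclusive = mean inhibition at least 40% but some replicate below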;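 note: 0% = neutral control wells and 100% = positive control wells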
# CFTR F508del cor: correctors of CFTR F508del function in bronchial epithelial cells; CFBE cells, YFP halide quenching; stimulated with forskolin plus potentiator P3; % fluorescence drop versus neutral controls; 0.36% of 350,000 active; AID 720511; activity (quench increase), % at 7.58 µM;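 active = mean added fluorescence quench of at least 8% versus neutral control, with both replicates also reaching 8%; inconclusive = only one of the mean or replicate conditions met; inactive = mean below 8% and not both replicates reaching 8%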;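 note: cells transiently co-express mutant CFTR-F508del with the halide-sensitive YFP; corrector assay measuring rescue of mutant channel to the surface after 24 h compound exposure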
# miR-122 sensor: blocks miR-122 activity in Huh7 sensor cells | Huh7 miR-122 Renilla luciferase sensor, 48 h; neutral wells = 0, positive control = 100 | activation (reporter increase), % at 12.5 µM | 0.3% of 340,000 active;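 active = mean replicate activation score at least 90 and every replicate individually at or above 90; inconclusive = only one of the two criteria met; inactive = neither criterion met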;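 note: higher luciferase means less miR-122 activity so hits act as miR-122 inhibitors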
# * = called active by the depositor; u = inconclusive; x = no result given; + = active, no number; ! = a repeat was not active; [ ] = dose if it differs, or a comment.
SMILES,ARNT-TACC3 inh,CAL PDZ FP-1,CAL PDZ FP-2,PGC1a acetyl inh,CFTR F508del cor,miR-122 sensor
CCOCc1cc(=O)[nH]c(SC)n1,-2,70*,-1,x,-1,-6
COc1ccc(S(=O)(=O)N(C)C[C@@H]2Oc3ccc(NC(=O)Nc4ccc(C(F)(F)F)cc4)cc3CC(=O)N([C@H](C)CO)C[C@@H]2C)cc1,-4,x,x,17,0,-14[16.7 µM]
CC(=O)N1[C@@H]2Cn3c(ccc(-c4ccccc4)c3=O)[C@H]1[C@@H](C(=O)Nc1ccccc1)[C@@H]2CO,8,x,x,x,x,x
O=C(CSc1nnc(-c2ccco2)n1-c1ccccc1)NCc1ccco1,-5,-2,x,9,x,-9
COc1cccc(NC(=O)N(C)C[C@H]2OCc3ccccc3-c3c(n(C)c4ccccc34)C(=O)N([C@H](C)CO)C[C@H]2C)c1,x,x,x,-44,8.4*!,x
CC(=O)N[C@@H]1C=C[C@@H](CC(=O)NCc2ccc(Cl)cc2)O[C@H]1CO,-4,x,x,3,0,x
COc1ccc(NS(=O)(=O)c2ccc3ccccc3c2)c2ncccc12,12,-1,-2,-1,-5,104*
COc1ccc(CNC(=O)CCS(=O)(=O)c2ccc3c(c2)oc(=O)n3C)cc1,9,-1,-1,18,-3,0
Cc1cc(C(=O)Nc2cccc3c2O[C@H](CN(C)Cc2ccncc2)[C@@H](C)CN([C@@H](C)CO)C3=O)n(C)n1,-4,x,x,-7,-2,-2[16.7 µM]
COc1ccc(NC(=O)N2C[C@@H]3N[C@H](C2)C3c2ccc(-c3cccc(F)c3)cc2)cc1 (stereo partly specified),x,x,x,-17,1,x
CN(Cc1nccn1C)C(=O)c1cc(COc2cccc(C(F)(F)F)c2)on1,-3,-4,0,-5,-2,1
Cc1c(CCO)c(=O)n(-c2ccccc2)n1S(=O)(=O)c1c(Cl)cc(Cl)cc1Cl,57*,-16,-1,-6,x,-6
CC(C)c1ccc(NC(=O)c2cc(Br)ccc2Br)cc1,-3,37*,0,x,-2,17
COc1ccc(Nc2nc3ccccc3nc2NS(=O)(=O)c2cccs2)cc1,5,48*,-2,3,x,0
CC1=CC(C)(C)Nc2ccc(OC(=O)C(Cc3ccccc3)N3C(=O)c4ccccc4C3=O)cc21 (stereo unspecified),-5,68*,-1,-4,x,-5
O=C(NCC[C@@H]1CC[C@@H](NC(=O)C2CC2)[C@@H](CO)O1)Nc1ccc(C(F)(F)F)cc1,-4,x,x,2,-3,x
CC(C)CCNC1c2ccccc2C(=O)N1Cc1ccccc1 (stereo unspecified),9,88*,x,-10,1,1
COc1ccc(NC(=O)N(C)C[C@H]2Oc3ccc(NC(=O)CCCCCC(=O)Nc4ccccc4N)cc3CC(=O)N([C@@H](C)CO)C[C@H]2C)cc1,-17,x,x,7,2,-4[16.7 µM]
C[C@H]1CN([C@@H](C)CO)C(=O)Cc2cc(NC(=O)C3CCCCC3)ccc2O[C@@H]1CN(C)S(=O)(=O)c1cn(C)cn1,-2,x,x,12,-1,-11[16.7 µM]
COc1ccc(NN=Nc2ccc([N+](=O)[O-])cc2)cc1,6,42*,0,0,-1,7
COc1ccc(NC(=O)c2cnn(-c3ccccc3)c2C)cc1,-11,-2,-1,x,2,x
OC[C@@H]1CN(Cc2ccccc2)C[C@H](n2cnc3c(NCc4ccco4)ncnc32)O1,x,x,x,101*,1,0
COc1ccc(C2C(C(=O)N3CCOCC3)CCC(=O)N2c2ccc(OC)cc2)cc1 (stereo unspecified),1,108*,-1,-4,x,3
CCC(=O)Nc1ccc2c(c1)C(=O)N(C)C[C@@H](OC)[C@H](C)CN(Cc1cncnc1)[C@@H](C)CO2,x,x,x,18,-1,-1[16.7 µM]
Cc1ccc(C(=O)NCC(c2ccc(F)cc2)N2CCOCC2)cc1 (stereo unspecified),-8,-2,-2,-8,0,x
SMILES,ARNT-TACC3 inh,CAL PDZ FP-1,CAL PDZ FP-2,PGC1a acetyl inh,CFTR F508del cor,miR-122 sensor
CC1=Nc2cc(C(=O)NCC3CCCO3)ccc2Sc2ccc(Br)cc21 (stereo unspecified),3,7,-1,-2,13*,4
Cc1[nH]nc2ncc(C(=O)c3ccccc3O)cc12,-12,-1,-1,45*,x,-4
COc1cc(C(c2c(C)[nH][nH]c2=O)c2c(C)[nH][nH]c2=O)cc([N+](=O)[O-])c1O,-17,-2,x,1,-1,x
O=[N+]([O-])c1ccc(-c2nnc(-c3ccccc3)c(NCCCO)n2)cc1,-5,3,-1,x,x,x
CO[C@@H](CN(C)C(=O)c1cnccn1)[C@H](C)CN([C@@H](C)CO)S(=O)(=O)c1ccc(C)cc1,2,x,x,1,-4,x
C[C@@H]1CN([C@H](C)CO)C(=O)c2cc(NS(C)(=O)=O)ccc2O[C@H]1CN(C)S(=O)(=O)c1ccc(F)cc1,-3,x,x,7,-1,-17[16.7 µM]
COc1cc(/C=C2\SC(=Nc3ccccc3)N(CCc3c[nH]c4ccccc34)C2=O)ccc1OC(C)C(=O)O (stereo unspecified),9,-2,-1,x,x,x
Cn1c(=O)n(C)c2cc3[nH]cnc3cc21,1,42*,-1,1,0,-2
CN1C(=O)c2cc(NC(=O)c3ccc(F)c(F)c3)ccc2OC[C@H]2O[C@@H](CC(=O)N3CCOCC3)CC[C@H]21,-2,x,x,2,6,-30[16.7 µM]
CCOc1cc(C(=S)N2CCN(C)CC2)ccc1OCC(=O)N1CCOCC1,-5,31*,-1,-8,x,-1
C=CCNc1oc(-c2ccco2)nc1S(=O)(=O)c1ccccc1,6,x,-1,x,-1,x
Cc1cc(F)c(F)cc1C(=O)N1CCCC1,2,53*,0,x,0,x
CCCN(CC(=O)Nc1ccccc1OC)C(=O)CC1CCCC1,-6,0,2,-4,1,-10
S=c1[nH]nc(-c2ccccn2)n1/N=C/c1cccc(Cl)c1,61*,x,0,x,-2,x
C[C@H](CO)N1C[C@H](C)[C@H](CN(C)C(=O)NC2CCCCC2)Oc2c(NC(=O)c3ccncc3)cccc2C1=O,5,x,x,3,-1,-5[16.7 µM]
COc1ccccc1CNC(=O)C[C@H]1CC[C@H]2[C@@H](COC[C@H](O)CN2C(=O)Nc2ccccc2)O1,3,x,x,5,-2,-6[16.7 µM]
CC(C)COc1ccc(C(=O)OCCN2CCCCC2)cc1,+,-2,-3,-4,1,x
COc1cc(C(=O)OCCc2cc3ccccc3c(=O)o2)cc(OC)c1OC,11,2,-1,x,11*,x
